# Key:
# [1] = system: colchicine binding site on tubulin; assay: [3H]-colchicine competition scintillation proximity assay; conditions: tubulin 1 µM, [3H]-colchicine 5 µM
# Summary of the method: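 Competition scintillation proximity assay. Test compound was added to buffer (80 mM PIPES pH 6.8, 1 mM EGTA, 1 mM MgCl2, 10% glycerol, 1 mM GTP) containing tubulin 1 µM, then [3H]-colchicine 5 µM. After 2 h incubation, streptavidin-labelled SPA beads were added and radioactivity counted. Percent inhibition of colchicine binding was reported as mean ± SD of three independent experiments.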
# K562 cells [2] = assay: Annexin V-FITC/PI apoptosis flow cytometry; assay type: cell-based; conditions: 60 nM, 48 h, control 2.47%
# MDA-MB-231 cells [3] = assay: Transwell migration assay; assay type: cell-based; conditions: 60 nM, untreated 231.3 ± 12.2
# HUVECs [4] = assay: HUVEC tube formation assay on Matrigel; assay type: cell-based, human; conditions: 60 nM
# K562 cell line = assay: CCK-8 antiproliferative assay, K562; assay type: cell-based; conditions: K562, CCK-8, 72 h
# Summary of the method: (§1)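 Cells were grown in RPMI-1640 with 10% FBS at 37 °C in 5% CO2. About 3.5 × 10^3 cells/well were seeded, grown 24 h, then given test compound at several concentrations for 72 h in triplicate wells. CCK-8 was added for 2–3 h and OD read at 450 nm to give inhibition rate or IC50. K562 screen: mean of ≥2 independent experiments. Five-line panel: mean ± SD of three.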
# normal cell line HFL-1 = assay: CCK-8 assay, normal cell line HFL-1; assay type: cell-based; conditions: read-out: IC50 (µM) HFL-1; normal cell line HFL-1; CCK-8, 72 h; mean ± SD
# Summary of the method: as §1
# Bcl-2 protein family = assay: Western blot of apoptosis associated proteins; assay type: cell-based; conditions: K562, 48 h, western blotting
# Summary of the method: (§2)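 K562 cells were treated with or without test compound at several concentrations for 48 h. They were lysed in cold buffer with PMSF and centrifuged at 14,000 rpm for 15 min, and protein was quantified by BCA. Equal protein was run on SDS-PAGE, blotted to PVDF, blocked in 5% skim milk for 2 h, probed overnight at 4 °C, then secondary antibody for 1–2 h, and detected by ECL with densitometry. Targets: Cdc-2, Cyclin B1, Cdc25c; Bad, Bax, Bcl-2, Bcl-xl; GAPDH reference.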
# A549 = assay: CCK-8 antiproliferative assay, A549; assay type: cell-based; conditions: read-out: IC50 (µM) A549; A549; CCK-8, 72 h; mean ± SD
# Summary of the method: as §1
# K562 cells [5] = assay: Confocal immunofluorescence assay of microtubule networks; assay type: cell-based; conditions: 48 h, 15, 30, 60 nM
# HUVECs [6] = assay: HUVEC wound healing assay; assay type: cell-based, human; conditions: 24 h, dose-dependent
# Summary of the method: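 HUVECs were seeded at 5 × 10^5 cells/well overnight and incubated with or without test compound at several concentrations for 24 h. The monolayer was then scratched with a pipette tip and washed with PBS. The wound was imaged at 100× and imaged again after a further 24 h of culture.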
# HUVEC = assay: Inhibition of HUVEC proliferation; assay type: cell-based, human; conditions: read-out: IC50 in inhibiting the proliferation of HUVEC
# [7] = system: Cyclin B1, Cdc-2 and Cdc-25c; assay: Western blot of G2/M phase associated proteins; assay type: cell-based; conditions: K562; 48 h; western blotting; dose-dependent
# Summary of the method: as §2
# H22 tumour = assay: Immunohistochemistry of tumour tissue; assay type: in vivo, mice; conditions: H22 tumours; 20 mg/kg; IHC; vs control group
# Summary of the method: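 Tumours came from the vehicle, CA-4 20 mg/kg and test compound 20 mg/kg allograft groups. They were fixed in 4% paraformaldehyde overnight, paraffin-embedded and sectioned. Sections were blocked with 1% BSA for 20 min, incubated with CD31 or Ki67 primary antibody overnight at 4 °C, then HRP goat anti-rabbit for 1 h, developed with DAB and counterstained with haematoxylin. CD31 staining gave microvessel density.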
# K562 cells [8] = assay: Hoechst 33342 staining; assay type: cell-based; conditions: 48 h
# Hela = assay: CCK-8 antiproliferative assay, Hela; assay type: cell-based; conditions: read-out: IC50 (µM) Hela; Hela; CCK-8, 72 h; mean ± SD
# Summary of the method: as §1
# K562 cells [9] = assay: PI cell cycle flow cytometry; assay type: cell-based; conditions: 48 h, untreated 12.99 ± 0.26%
# H22 = assay: CCK-8 antiproliferative assay, H22; assay type: cell-based, mouse; conditions: read-out: IC50 (µM) H22; H22; CCK-8, 72 h; mean ± SD
# Summary of the method: as §1
# MDA-MB-231 cells [10] = assay: Transwell invasion assay; assay type: cell-based; conditions: 60 nM, untreated 81.3 ± 5.7
# [11] = H&E staining of vital organs, in vivo safety; conditions: mice; 20 mg/kg; heart, liver, spleen, lung, kidney
# Summary of the method: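 Heart, liver, spleen, lung and kidney came from the H22 allograft mice at sacrifice: vehicle, CA-4 20 mg/kg and test compound 20 mg/kg groups. Organs were fixed in 4% paraformaldehyde overnight, paraffin-embedded, sectioned and stained with haematoxylin and eosin.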
# H22 allograft = H22 allograft mice model, in vivo antitumor effect; conditions: 20 mg/kg i.v. once a day, three weeks
# Summary of the method: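 H22 cells in log phase (1 × 10^7 cells/mL, 0.1 ml) were injected s.c. into the right flank. Tumour size and body weight were recorded every two days. Mice were sacrificed at about 21 days. TGI (%) = (1 − Wt/Wc) × 100, using mean tumour weights.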
substance,measurement,setting,value
"2-methoxy-4-((4,5,6-trimethoxy-2,3-dihydro-1H-inden-2-yl)methyl)phenol [Compound 12d]",Inhibition (%) of colchicine binding,[1]; compound 1 µM,59.81 ± 3.84%
same,Inhibition (%) of colchicine binding,[1]; compound 5 µM,71.43 ± 1.03%
same,percent of total apoptosis cells,K562 cells [2],57.90%
same,number of migrated cells,MDA-MB-231 cells [3],124.0 ± 9.2
same,tube formation (capillary-like tubular networks) of HUVECs,HUVECs [4],almost all of the tube-like structure was broken
same,Inhibition rate (%),K562 cell line; 0.1 µM,78.82%
same,Inhibition rate (%),K562 cell line; 1 µM,80.57%
same,IC50,"K562 cell line; read-out: IC50 (µM) K562, mean ± SD",0.028 ± 0.007 µM
same,IC50,normal cell line HFL-1,0.271 ± 0.031 µM
same,expression of antiapoptotic proteins Bcl-2 and Bcl-xl,Bcl-2 protein family,downregulated
same,expression level of proapoptotic proteins Bax and Bad,Bcl-2 protein family; dose-dependent,upregulated
same,IC50,A549,0.087 ± 0.009 µM
same,effect on microtubule networks,K562 cells [5],caused disorder and destruction of microtubule networks
same,wound healing effect of HUVECs,HUVECs [6],the wound healing effect was disrupted
same,IC50,HUVEC,2260 ± 380 nM
same,"expression levels of Cyclin B1, Cdc-2 and Cdc-25c",[7],down-regulate
same,Ki67-positive cells,H22 tumour,decreased number of Ki-67 positive cells
same,"microvessel density (MVD), CD31",H22 tumour,lower MVD level
same,apoptosis morphology and nucleus changes,K562 cells [8],induced K562 cells nuclear fragmentation and cell morphology changes
same,IC50,Hela,0.078 ± 0.005 µM
same,population at the G2/M phase,K562 cells [9]; 15 nM,16.07 ± 0.83%
same,population at the G2/M phase,K562 cells [9]; 30 nM,21.23 ± 1.14%
same,population at the G2/M phase,K562 cells [9]; 60 nM,24.66 ± 0.63%
same,IC50,H22,0.068 ± 0.008 µM
same,number of invaded cells,MDA-MB-231 cells [10],51.3 ± 2.5
same,pathological damage of vital organs (H&E),[11],without obvious pathological damage
same,body weight,H22 allograft,no obvious body weight loss
same,tumour growth inhibition (TGI) value,H22 allograft; by tumour weight,74.94%
